Assay results reported in paper PMC5091360 (Science Advances, 2016).

Legend:
[1] = clinical studies; cited from earlier work
VEGF family = details: cited from earlier work
mouse VEGFR-3 = assay: phage binding assay, immobilized mouse VEGFR-3; details: 10^8 TU in 50 μl PBS, 2 hours, room temperature; control insertless phage Fd; colony count or phage-FLISA; triplicate plating
human VEGFR-3 = assay: phage binding assay, immobilized human VEGFR-3; details: 10^8 TU in 50 μl PBS, 2 hours, room temperature; control insertless phage Fd; colony count or phage-FLISA; triplicate plating
VEGFR-1 [2] = assay: phage binding assay, immobilized VEGFR-1; details: 10^8 TU in 50 μl PBS, 2 hours, room temperature; triplicate plating
VEGFR-2 = assay: phage binding assay, immobilized VEGFR-2; details: 10^8 TU in 50 μl PBS, 2 hours, room temperature; triplicate plating
NRP-1 = assay: phage binding assay, immobilized NRP-1; details: 10^8 TU in 50 μl PBS, 2 hours, room temperature; triplicate plating
NRP-2 = assay: phage binding assay, immobilized NRP-2; details: 10^8 TU in 50 μl PBS, 2 hours, room temperature; triplicate plating
PDGFR-β = details: such as in the case of sunitinib and PDGFR-β; cited from earlier work
human VEGFR-1 = assay: FLISA binding assay, NRP-1 to VEGFR-1; details: human NRP-1, FLISA
In short: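 Human VEGFR-1 extracellular domain coated at 200 ng per well in PBS overnight at 4°C, then blocked with Odyssey blocking buffer. Wells incubated with NRP-1 or NRP-2 in PBS with 10% (v/v) DMSO and 10% blocking buffer, with or without peptide (100 μg/ml). Bound NRP detected with goat anti-NRP-1 or anti-NRP-2 serum (1:100), then IRDye 680LT anti-goat, by infrared scanning. Duplicate wells; ANOVA with Tukey.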

VEGFR-1 [3] = details: read-out: Kd, NRP-1 to VEGFR-1; cited from earlier work
[4] = test system: IgD2 domain from human VEGFR-3; assay: phage PCAIWF binding to recombinant VEGFR-3 IgD2; details: peptide 100 μg/ml; FLISA, duplicate wells
[5] = test system: IgD2-3 domains from human VEGFR-3; assay: phage PCAIWF binding to recombinant VEGFR-3 IgD2-3; details: peptide 100 μg/ml; FLISA, duplicate wells
[6] = test system: ERK1/2 pathway in lymphatic endothelial cells (LECs); assay: ERK1/2 phosphorylation in lymphatic endothelial cells; type: cell-based, human; details: 10 min, 37°C
In short: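 Human dermal lymphatic microvascular endothelial cells were cultured overnight in EBM2 with 2% FBS, then starved 18 h in EBM2 with 0.2% BSA. They were stimulated with VEGF-A, VEGF-C or FGF-1, with or without test peptide or scrambled peptide (30 μg/ml). Lysates were immunoblotted for total and phospho-ERK1/2 using infrared-dye secondaries, and the phospho/total intensity ratio was taken. Two experiments were run; ANOVA with Tukey.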

HUVECs = assay: endothelial tube formation in Matrigel; type: cell-based, human; details: peptide 500 μg/ml in Matrigel
In short: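 HUVECs (1.5 × 10^4 per well) plated on Matrigel containing 1% DMSO, with or without peptide (500 μg/ml) in the gel. Cells kept in RPMI 1640 with VEGF-A (30 ng/ml) or VEGF-C (100 ng/ml). Tubes counted per field at 4× by bright-field microscopy. Triplicate wells; two independent experiments; Student's t test.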

VEGFR-3 [7] = biological target: T1, VEGFR-3 (Mus musculus, UniProt P35917); assay: competition assay, binding of phage PCAIWF to immobilized VEGFR-3; details: VEGF-A or VEGF-C (10 ng/ml); triplicate plating
T1 sequence (P35917 25-770): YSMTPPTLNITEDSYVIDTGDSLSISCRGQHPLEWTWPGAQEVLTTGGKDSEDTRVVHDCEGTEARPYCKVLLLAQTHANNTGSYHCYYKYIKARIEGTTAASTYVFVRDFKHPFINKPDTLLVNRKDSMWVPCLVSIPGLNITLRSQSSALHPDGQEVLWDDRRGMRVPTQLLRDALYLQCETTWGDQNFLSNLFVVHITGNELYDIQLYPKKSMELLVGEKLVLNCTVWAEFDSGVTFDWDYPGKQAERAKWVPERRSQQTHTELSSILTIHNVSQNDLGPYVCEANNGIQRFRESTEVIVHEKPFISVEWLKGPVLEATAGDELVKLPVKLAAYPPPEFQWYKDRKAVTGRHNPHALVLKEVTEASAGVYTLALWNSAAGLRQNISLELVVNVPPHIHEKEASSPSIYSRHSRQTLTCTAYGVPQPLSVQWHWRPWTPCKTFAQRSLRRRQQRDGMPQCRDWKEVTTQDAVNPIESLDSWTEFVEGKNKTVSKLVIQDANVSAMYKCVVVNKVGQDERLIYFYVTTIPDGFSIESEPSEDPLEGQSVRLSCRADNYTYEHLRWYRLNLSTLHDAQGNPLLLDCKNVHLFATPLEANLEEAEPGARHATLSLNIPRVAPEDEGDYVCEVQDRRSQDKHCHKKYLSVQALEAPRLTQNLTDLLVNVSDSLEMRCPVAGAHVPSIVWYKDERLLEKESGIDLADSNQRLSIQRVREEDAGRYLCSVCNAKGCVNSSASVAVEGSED

VEGFR-3 [8] = biological target: T1, VEGFR-3; assay: competition assay, binding of phage WVCSGG to immobilized VEGFR-3; details: VEGF-C or VEGF-A in competition
[9] = test system: IgD2 domain from human VEGFR-3; assay: VEGF-C binding to recombinant VEGFR-3 IgD2; details: FLISA, no peptide, duplicate wells
[10] = test system: IgD2-3 domains from human VEGFR-3; assay: VEGF-C binding to recombinant VEGFR-3 IgD2-3; details: FLISA, no peptide, duplicate wells
rat NRP-2 = biological target: T2, rat NRP-2 (rat, UniProt O35276); assay: ELISA
T2 sequence: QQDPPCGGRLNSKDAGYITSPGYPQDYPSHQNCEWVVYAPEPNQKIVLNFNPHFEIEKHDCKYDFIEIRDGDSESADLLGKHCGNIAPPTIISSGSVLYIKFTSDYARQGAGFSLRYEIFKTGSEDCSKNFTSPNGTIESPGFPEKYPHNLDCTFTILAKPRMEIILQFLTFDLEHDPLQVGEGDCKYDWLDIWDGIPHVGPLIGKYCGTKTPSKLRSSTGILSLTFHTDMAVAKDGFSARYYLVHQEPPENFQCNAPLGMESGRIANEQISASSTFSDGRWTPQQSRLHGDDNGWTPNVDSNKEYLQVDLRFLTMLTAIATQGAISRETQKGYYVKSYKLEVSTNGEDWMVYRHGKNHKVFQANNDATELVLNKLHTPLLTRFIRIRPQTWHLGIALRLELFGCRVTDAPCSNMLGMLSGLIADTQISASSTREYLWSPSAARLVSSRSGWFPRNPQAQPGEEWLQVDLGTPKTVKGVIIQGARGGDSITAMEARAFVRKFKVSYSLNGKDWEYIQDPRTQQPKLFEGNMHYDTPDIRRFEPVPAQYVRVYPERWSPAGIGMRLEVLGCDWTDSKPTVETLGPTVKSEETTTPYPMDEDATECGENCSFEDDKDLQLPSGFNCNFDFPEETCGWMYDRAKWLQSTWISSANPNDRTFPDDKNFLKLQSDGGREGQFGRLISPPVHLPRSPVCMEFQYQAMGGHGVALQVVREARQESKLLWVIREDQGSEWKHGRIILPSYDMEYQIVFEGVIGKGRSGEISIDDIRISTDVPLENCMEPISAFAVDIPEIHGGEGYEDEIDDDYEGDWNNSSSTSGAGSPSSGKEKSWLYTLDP

In the case of “aflibercept: ligand-binding domain of VEGFR-1 fused to an Ig constant region”, the “clinical efficacy in ophthalmology” value [1] is given as “better efficacy compared to bevacizumab and ranibizumab” and the “VEGF family members targeted” value (VEGF family) is given as “will target multiple members of the VEGF family (VEGF-A, VEGF-B, and PlGF) but will miss others (VEGF-C and VEGF-D)”.

For PCAIWF [phage PCAIWF], the “phage binding to mouse VEGFR-3” value (mouse VEGFR-3) was “both phages bound to mouse and human VEGFR-3”, the “phage binding to human VEGFR-3” value (human VEGFR-3) was “both phages bound to mouse and human VEGFR-3” and the “phage binding to VEGFR-1” value (VEGFR-1 [2]) was “not to the other receptors, VEGFR-1 and VEGFR-2”. For the same molecule, the “phage binding to VEGFR-2” value (VEGFR-2) was “not to the other receptors, VEGFR-1 and VEGFR-2”, the “phage binding to NRP-1” value (NRP-1) was “not to the other receptors, VEGFR-1 and VEGFR-2 (Fig. 1, C and D), including the two other non-RTKs, NRP-1 and NRP-2” and the “phage binding to NRP-2” value (NRP-2) was “not to the other receptors, VEGFR-1 and VEGFR-2 (Fig. 1, C and D), including the two other non-RTKs, NRP-1 and NRP-2”.

For CCN(CC)CCNC(=O)c1c(C)[nH]c(/C=C2\C(=O)Nc3ccc(F)cc32)c1C [sunitinib], the side effects (PDGFR-β) is given as “cardiotoxicity”.

In the case of “NRP-1: neuropilin-1, co-receptor for VEGF”, the “NRP-1 binding to VEGFR-1” value (human VEGFR-1) is listed as “strong interaction” and the Kd (VEGFR-1 [3]) is listed as ~1.8 nM.

In the case of IFCAPW, the “inhibition of phage PCAIWF binding to IgD2 by synthetic peptide” value [4] is reported as “not by the control peptide”, the “inhibition of phage PCAIWF binding to IgD2-3 by synthetic peptide” value [5] is reported as “not by the control peptide” and the “effect on FGF-1 induced phosphorylation of ERK1/2” value ([6]; FGF-1 100 ng/ml, peptide 30 μg/ml) is reported as “no effect on this downstream signaling event”. The “effect on VEGF-A induced phosphorylation of ERK1/2” value ([6]; VEGF-A 100 ng/ml, peptide 30 μg/ml) was “no effect on this downstream signaling event”, the “effect on VEGF-C induced phosphorylation of ERK1/2” value ([6]; VEGF-C 100 ng/ml, peptide 30 μg/ml) was “no effect on this downstream signaling event” and the “inhibition of tube formation, VEGF-A stimulated (in words)” value (HUVECs; VEGF-A 30 ng/ml) was “not by the control scramble peptide”. The “inhibition of tube formation, VEGF-C stimulated (in words)” value (HUVECs; VEGF-C 100 ng/ml) was “not by the control scramble peptide”.

B1: VEGF-C: VEGF family member, recombinant human ligand (protein)
chain: AHYNTEILKSIDNEWRKTQCMPREVCIDVGKEFGVATNTFFKPPCVSVYRCGGCCNSEGLQCMNTSTSYLSKTLFEITVPLSQGPKPVTISFANHTSCRCMSKLDVYRQVHSIIRR
With B1 the “inhibition of phage PCAIWF binding to VEGFR-3 by growth factor” value (VEGFR-3 [7]) was “Only VEGF-C prevents the binding of phage PCAIWF to the receptor (Fig. 2A) in a dose-dependent manner”, the “inhibition of phage WVCSGG binding to VEGFR-3 by growth factor” value (VEGFR-3 [8]) was “binding of phage WVCSGG to VEGFR-3 is also inhibited by VEGF-C” and the “VEGF-C binding to IgD2” value [9] was “binds to both recombinant ligand-binding domains IgD2”. For the same molecule, the “VEGF-C binding to IgD2-3” value [10] was “binds to both recombinant ligand-binding domains IgD2 (Fig. 2F) and IgD2-3” and the “phosphorylation of ERK1/2 upon growth factor stimulation” value ([6]; growth factor 100 ng/ml, 1% DMSO, heparin 10 U/ml) was “phosphorylation of ERK1/2 increases”.

B2: human VEGFR-1 extracellular domain (Fc fusion) (Fc fusion)
chain: SKLKDPELSLKGTQHIMQAGQTLHLQCRGEAAHKWSLPEMVSKESERLSITKSACGRNGKQFCSTLTLNTAQANHTGFYSCKYLAVPTSKKKETESAIYIFISDTGRPFVEMYSEIPEIIHMTEGRELVIPCRVTSPNITVTLKKFPLDTLIPDGKRIIWDSRKGFIISNATYKEIGLLTCEATVNGHLYKTNYLTHRQTNTIIDVQISTPRPVKLLRGHTLVLNCTATTPLNTRVQMTWSYPDEKNKRASVRRRIDQSNSHANIFYSVLTIDKMQNKDKGLYTCRVRSGPSFKSVNTSVHIYDKAFITVKHRKQQVLETVAGKRSYRLSMKVKAFPSPEVVWLKDGLPATEKSARYLTRGYSLIIKDVTEEDAGNYTILLSIKQSNVFKNLTATLIVNVKPQIYEKAVSSFPDPALYPLGSRQILTCTAYGIPQPTIKWFWHPCNHNHSEARCDFCSNNEESFILDADSNMGNRIESITQRMAIIEGKNKMASTLVVADSRISGIYICIASNKVGTVGRNISFYITDVPNGFHVNLEKMPTEGEDLKLSCTVNKFLYRDVTWILLRTVNNRTMHYSISKQKMAITKEHSITLNLTIMNVSLQDSGTYACRARNVYTGEEILQKKEITIRDQEAPYLLRNLSDHTVAISSSTTLDCHANGVPEPQITWFKNNHKIQQEPGIILGPGSSTLFIERVTEEDEGVYHCKATNQKGSVESSAYLTVQGTSDKSNLE
B2: binds (rat NRP-2).
